96 compounds from ChEMBL document CHEMBL4513216, “Probing the Open Global Health Chemical Diversity Library for Multistage-Active Starting Points for Next-Generation Antimalarials” (ACS Infect Dis, 2020) can be followed below.

This data set in a line: Toxicity liver stage against HepG2, at 10uM. It is filed as cell-based. Also on record: test concentration 10 uM, cell line HepG2-A16-CD81EGFP. Particulars: human, HepG2-A16-CD81EGFP cells; read-out: INHIBITION
The method, boiled down: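 Uninfected HepG2-A16-CD81EGFP cells, 3 × 10^3 per well, 1536-well, plated on prespotted compound at 10 μM final, parasite-free screening media added to match infected plates; puromycin 10 μM positive, DMSO 0.5% negative; run in parallel with 48 h PbLuc assay at 37 °C, 5% CO2; viability by CellTiter-Glo luminescence, normalized to controls.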

For `COCCNS(=O)(=O)c1cccc(CSC)c1`, the cytotoxicity at 10 µM was 11.9%.
As for `Cc1n[nH]c(C)c1CNC(=O)c1cn(CCC2CCCCN2)nn1` (stereo unspecified), the cytotoxicity at 10 µM turned out to be 1.61%.
For `Fc1ccc(-c2noc(C3COCCO3)n2)cc1F` (stereo unspecified) the value was -1.21%; for `COCC(=O)N1CCN(C(=O)CCc2ccsc2)CC1`, -17%.
Take `CSCC(=O)N1C[C@@H](C)[C@](O)(C(C)C)C1`: the cytotoxicity at 10 µM worked out at 9.24%.
To `c1csc(N2CCCN(c3ncnc4sccc34)CC2)n1` belongs 45.3%.
For `Cc1noc(C)c1-c1nc(C2CCCN(C(=O)CCN)C2)ccc1CO` (stereo unspecified) the value was -2.53%; for `Cc1cccc(-n2cc(C(=O)N3CCCC(n4cccn4)C3)nn2)c1` (stereo unspecified), -0.168%; for `CCCn1cc(CN2CCCC2c2nccc(CN(C)C)n2)cn1` (stereo unspecified), 19.7%.
To `Cn1ccc2c(ccn2CC(=O)Nc2ccc(Br)cc2)c1=O` belongs 10.4%.
In the case of `COc1ccnc(NC(=O)c2cscn2)c1`, the cytotoxicity at 10 µM amounted to 9.72%.
For `CC(C)OCCNC1(c2ccc(F)cc2)CCOCC1`, the cytotoxicity at 10 µM is -4.78%.
Turning to `CCCc1n[nH]c(C2CN(Cc3nnc(C4CC4)n3C)CCO2)n1` (stereo unspecified), the cytotoxicity at 10 µM is -2.36%.
For `CS(=O)(=O)N1CC2(CCN(C3COC3)C2)Cc2ccccc21` (stereo unspecified) the value was 11.9%; for `CCOC(=O)N1CCC(NC(C)c2ccccc2-n2cccn2)CC1` (stereo unspecified), -7.28%.
As to `CC(C)(O)CN1CCN(C(=O)c2ccc3c(c2)COC3)CC1`, the cytotoxicity at 10 µM was -0.644%.
`NCCN1CCC(c2nnc(Cn3ccnc3)n2C2CC2)CC1`: the cytotoxicity at 10 µM is -3.07%.
To `Cn1cc(C2CCCN2C(=O)CCCc2nc3ccccc3[nH]2)cn1` (stereo unspecified) belongs 2.35%; to `CN(C)S(=O)(=O)N1CCC(OCCCc2ccccc2)C1` (stereo unspecified), 0.696%; to `NC(=O)C(NCCc1ccc(Cl)s1)c1ccccc1` (stereo unspecified), 6.13%.
To `CCOc1ccc(CNC(=O)N2CCCC(CO)C2)cc1F` (stereo unspecified) belongs 8.21%; to `N[C@H]1CN(C(=O)CCCc2ccc(F)cc2)C[C@@H]1C1CC1`, -2.45%; to `Cc1ncsc1CN1CC[C@H]2OCC[C@@]2(C(=O)N2CCCO2)C1`, -0.0653%.
In the case of `Cc1c(C(=O)N2CCCC(n3cncn3)C2)cnn1C` (stereo unspecified), the cytotoxicity at 10 µM was -9.84%.
In the case of `CCC(C)N1Cc2c(C(=O)N3CCOCC3)nn(C)c2C1` (stereo unspecified), the cytotoxicity at 10 µM is -95.9%.
For `CCOc1ccc2nc(CN3CCC(CNC(C)=O)C3)ccc2c1` (stereo unspecified) the value was -7.23%; for `CN(C)[C@@H]1CCN(C(=O)c2cccc(C#N)c2)[C@H]1Cc1cnn(C)c1`, -72.6%.
As to `CC(=O)c1cc(CN2C[C@@H]3CC[C@H]2CN(S(C)(=O)=O)C3)cs1`, the cytotoxicity at 10 µM was 8.35%.
For `COc1cccc(COC(C)C(=O)NC2CCN(CC(N)=O)CC2)c1` (stereo unspecified) the value was 0.234%; for `CCn1cnnc1CNC(=O)c1cc(F)ccc1OC`, -14.3%.
On to `CCOc1cc(C(=O)N2CCN(C)CC2)cc2occc12`, for which the cytotoxicity at 10 µM turned out to be 7%.
Turning to `CCCc1nc(CN(CC)C(=O)c2ccc3c(c2)nnn3C)no1`, the cytotoxicity at 10 µM turned out to be 9.43%.
As for `Cc1ccccc1CS(=O)(=O)CC(=O)NC1CCCCNC1=O` (stereo unspecified), the cytotoxicity at 10 µM was -7.23%.
In the case of `CCc1cccc(N2CCC(NC(=O)C3CCOCC3)CC2)c1`, the cytotoxicity at 10 µM is -8.93%.
For the compound `CN(CC1CCCCO1)C(=O)c1ccnc(OC2CCC2)c1` (stereo unspecified), the cytotoxicity at 10 µM is -7.63%.
To `O=C(Nc1ccccn1)c1cncc(C2CCNCC2)n1` belongs -0.0757%; to `CN(C)C(=O)CN1C[C@@H]2OCCN(c3ncc(F)cn3)[C@@H]2C1`, -0.756%; to `Cc1ccc(C(=O)Nc2cn[nH]c2)cn1`, -6.1%.
To `Cc1nn(C)cc1-c1cc(C(F)(F)F)nc(NC2CCCCC2)n1` belongs 6.9%; to `CCc1ccc(CCC(=O)NCc2nnc[nH]2)cc1`, 7.47%; to `O=C(c1n[nH]c2c1CCN(Cc1nccs1)C2)N1CCOCC1`, -144%.
For the compound `COCCN(C)CCN1CC2(CCN(C(=O)C3CCOC3)CC2)OC1=O` (stereo unspecified), the cytotoxicity at 10 µM was -21.8%.
`Cc1ncnc2c1CCN(C(=O)c1ccnnc1)CC2`: the cytotoxicity at 10 µM came out at 9.9%.
For the compound `CCOCCN1C[C@H](C(=O)Nc2cccnc2)[C@@H]2CCO[C@@H]2C1`, the cytotoxicity at 10 µM is -101%.
For `O=C(c1cnccn1)N1C[C@@H]2CN(Cc3cccnc3)CCO[C@@H]2C1` the value was 2.89%; for `c1csc(C2(NCc3csc(C4CC4)n3)CCCC2)n1`, -3.75%.
As for `CC(C)S(=O)(=O)CC(=O)NCC(Cc1ccc(F)cc1)C(N)=O` (stereo unspecified), the cytotoxicity at 10 µM turned out to be 6.75%.
To `CCS(=O)(=O)N(C)C1CCN(c2cccc(F)c2C(C)=O)CC1` belongs 9.61%; to `O=S(=O)(Cc1cccc2cccnc12)NC(CO)c1ccco1` (stereo unspecified), 4.22%.
To `CCCS(=O)(=O)CCN1CCN(c2cc(F)ccc2F)CC1` belongs -10%; to `CN(Cc1ccc(Cl)s1)C(=O)NCCN1CCCCCC1=O`, -0.509%; to `Cc1cc(C)c2nc(C)c(C(=O)N3CCC(CCN(C)C)CC3)cc2c1`, -4.91%.
As for `Cc1ccc(C(=O)N2CCCCC2c2[nH]ncc2S(C)(=O)=O)cn1` (stereo unspecified), the cytotoxicity at 10 µM is -6.72%.
Take `CN1CCC(n2nc(CC3CC3)nc2-c2ccc(F)cc2Cl)CC1`: the cytotoxicity at 10 µM is -1.84%.
`COc1ccc(-n2ncc3c2NC(=O)CSC3CC(C)C)cc1` (stereo unspecified): the cytotoxicity at 10 µM was -0.418%.
Take `CNC(=O)[C@@H]1[C@H]2CNCCN2C[C@H]1c1ccccc1`: the cytotoxicity at 10 µM turned out to be 3.28%.
For `O=C(CN1CCC(OCC2CCCO2)CC1)NCC(F)(F)F` (stereo unspecified), the cytotoxicity at 10 µM was -1.2%.
Regarding `Cc1ccc(CN2CC3(CCN(C(=O)c4cscn4)C3)C2)s1`, the cytotoxicity at 10 µM was -10.3%.
Take `CCOc1ccc(CCCC(=O)N2CC[C@H](NC(C)=O)C2)cc1C`: the cytotoxicity at 10 µM is -16%.
For the compound `O=c1[nH]nc(SCC2CCCCO2)n1C1CC1` (stereo unspecified), the cytotoxicity at 10 µM amounted to 2.14%.
On to `Cc1cc(CS(=O)(=O)NC2CCCCC2)on1`, for which the cytotoxicity at 10 µM was determined as 2.92%.
For `CCCc1nc(NCC(=O)N2CCOCC2)c2c(n1)c(C)nn2CC` the value was 12.2%; for `CO[C@@H]1CCN(c2nnc(C)s2)C[C@@H]1Cc1cccc(C)c1`, 11.8%; for `Cn1cc(C(C)(O)CNc2ccc(Cl)c(C#N)n2)cn1` (stereo unspecified), 3.97%.
`CCCc1nc(CN(CC)C(=O)c2onc3ccccc23)no1`: the cytotoxicity at 10 µM was 9.67%.
With `CCN(CC)C(=O)Cn1ccc2cc(NC(=O)C3CCCO3)ccc21` (stereo unspecified), the cytotoxicity at 10 µM is 1.35%.
To `COCCOCC(=O)N1C[C@@H]2CC[C@H](Oc3cccc(F)c3)[C@@H]2C1` belongs -26%.
To `CCn1nc(C)c(CCNC(=O)C2CCCN(C(C)=O)C2)c1C` (stereo unspecified) belongs -20.8%; to `Cc1ccccc1-n1cc(-c2ccnc(N3CCCC(CN)C3)n2)cn1` (stereo unspecified), 1.34%; to `c1ncc2c(n1)CN(Cc1nc(-c3ccoc3)no1)CC2`, -10.2%.
To `CC(O)CC(C)(C)CNC(=O)Nc1cnn(-c2ccccc2F)c1` (stereo unspecified) belongs -3.27%; to `CCC(NC1CCN(S(C)(=O)=O)CC1)c1cccs1` (stereo unspecified), 0.125%.
For `Cc1nnc(CN2C[C@H](NC(=O)CC3CCCC3)[C@@H](C3CC3)C2)s1`, the cytotoxicity at 10 µM was -42.4%.
To `CC(C)N1CC[C@@H]2OC[C@H](C(=O)Nc3cccnc3)C[C@@H]2C1` belongs 15.7%; to `CC(C)(C)C(O)CN1CCN(C(=O)c2cccc3ncccc23)CC1` (stereo unspecified), 4.67%.
For `CNC(=O)CN1CCOCC2(CCCN(Cc3ccsc3)C2)C1` (stereo unspecified) the value was 2.61%.
To `O=C(NC[C@H]1OC[C@@H](NCc2cccs2)[C@@H]1O)N1CCOCC1` belongs -3.53%.
Regarding `O=C(Nc1c(F)cccc1Oc1ccccc1)C1CCS(=O)(=O)C1` (stereo unspecified), the cytotoxicity at 10 µM came out at 1.91%.
Consider `COc1ccc(CC(=O)NCC(O)c2sccc2C)cc1OC` (stereo unspecified), for which the cytotoxicity at 10 µM was determined as 11.4%.
For `Cn1cccc1CN1CCC2(CC1)CN(c1ncccn1)CCO2` the value was -4%; for `O=C(c1n[nH]cc1Cl)N1CCCC(n2nnc3cc(F)ccc32)C1` (stereo unspecified), -8.55%; for `Cc1nc(C)n(C2CCCN(C(=O)CCc3cscn3)C2)n1` (stereo unspecified), 6.74%.
To `Cc1nc(N2C[C@H]3CC[C@@H](C2)N3)nc2cc(S(C)(=O)=O)ccc12` belongs -7.71%.
For `Cn1[nH]c(CNc2cccc(Cl)c2)nc1=O` the value was -0.165%; for `c1cnc(N2CCO[C@H]3[C@H](OCC4CC4)CC[C@@H]32)nc1`, 5.88%; for `CN1CCN(C(=O)N2CCCC2)Cc2cccnc21`, -3.66%.
As for `CNS(=O)(=O)CC(=O)N1CCC(c2cc3ccccc3[nH]2)CC1`, the cytotoxicity at 10 µM came to 3.12%.
For `CCc1nc(C)c(-c2nccn2CC2CC(=O)N(CC)C2)[nH]1` (stereo unspecified) the value was 0.361%; for `Cc1cc(-c2cnc(N3CCCC(C)C3)nc2-c2cccnc2C)on1` (stereo unspecified), 7.85%.
For `O[C@@H]1CC(CNCc2ccccn2)(COc2cccnc2)C[C@@H]1O` (stereo partly specified) the value was -10.3%.
For `COCCN1C(=O)CCC12CCC(NCc1cccc(C)n1)CC2` (stereo unspecified) the value was 9.4%; for `c1coc(CN2CCCn3c(nnc3Cn3cccn3)C2)c1`, -0.945%.
Take `COCC(=O)Nc1ccnn1-c1ccc(Cl)cc1`: the cytotoxicity at 10 µM was found to be 2.18%.
For `O=C1CCC2(CCN(c3cccc(C(F)(F)F)n3)CC2)CN1CCO` the value was -18.2%.
To `CO[C@@H]1CCN(Cc2c(C)noc2C)[C@@H]2CN(Cc3cccnc3)C[C@@H]21` belongs 11.9%.
To `Cc1cscc1C(=O)N1CCCC1CC(=O)c1cnn(C)c1` (stereo unspecified) belongs -3.4%.
